Legend:
[1] = tested on: MV4-11; experiment: Antiproliferative activity against human MV4-11 cells
[2] = target: Tyrosine-protein kinase ABL1 (Homo sapiens) (UniProt P00519); experiment: Inhibition of human Abl kinase at 3 uM in presence of 10 uM ATP
Method in brief: (§1)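 Selectivity panel run at a single compound concentration of 3 µM with 10 µM ATP. Read-out is % inhibition of each kinase. Values are averages of duplicate experiments.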

[3] = species on record: Rattus norvegicus; experiment: Inhibition of rat AMPK at 3 uM in presence of 10 uM ATP; method in brief: as §1
[4] = target: Tyrosine-protein kinase ABL2 (Homo sapiens) (UniProt P42684); experiment: Inhibition of human Arg kinase at 3 uM in presence of 10 uM ATP; method in brief: as §1
[5] = target: Tyrosine-protein kinase BTK (Homo sapiens) (UniProt Q06187); experiment: Inhibition of human BTK kinase at 3 uM in presence of 10 uM ATP; method in brief: as §1
Chain of Tyrosine-protein kinase BTK (Homo sapiens) (Q06187 whole entry): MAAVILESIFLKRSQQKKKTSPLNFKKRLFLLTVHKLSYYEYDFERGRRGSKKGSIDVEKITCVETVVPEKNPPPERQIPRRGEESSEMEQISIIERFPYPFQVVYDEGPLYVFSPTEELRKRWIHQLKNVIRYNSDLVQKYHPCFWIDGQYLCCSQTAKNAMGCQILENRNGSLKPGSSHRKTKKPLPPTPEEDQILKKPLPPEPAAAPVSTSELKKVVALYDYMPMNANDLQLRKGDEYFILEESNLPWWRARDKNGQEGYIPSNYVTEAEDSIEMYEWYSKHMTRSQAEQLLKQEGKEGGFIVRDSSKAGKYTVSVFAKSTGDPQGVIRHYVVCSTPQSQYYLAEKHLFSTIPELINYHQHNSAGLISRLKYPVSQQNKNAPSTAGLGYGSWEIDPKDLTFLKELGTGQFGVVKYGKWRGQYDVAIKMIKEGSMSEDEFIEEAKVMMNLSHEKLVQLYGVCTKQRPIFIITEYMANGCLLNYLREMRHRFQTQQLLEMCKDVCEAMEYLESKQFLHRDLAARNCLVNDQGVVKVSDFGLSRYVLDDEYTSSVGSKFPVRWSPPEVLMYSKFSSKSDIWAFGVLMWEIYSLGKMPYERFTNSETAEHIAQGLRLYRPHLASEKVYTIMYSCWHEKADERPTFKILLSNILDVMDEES

[6] = target: T1, Serine/threonine-protein kinase Chk1 (Homo sapiens) (UniProt O14757); experiment: Inhibition of human CHK1 at 3 uM in presence of 10 uM ATP; method in brief: as §1
T1 sequence (whole entry): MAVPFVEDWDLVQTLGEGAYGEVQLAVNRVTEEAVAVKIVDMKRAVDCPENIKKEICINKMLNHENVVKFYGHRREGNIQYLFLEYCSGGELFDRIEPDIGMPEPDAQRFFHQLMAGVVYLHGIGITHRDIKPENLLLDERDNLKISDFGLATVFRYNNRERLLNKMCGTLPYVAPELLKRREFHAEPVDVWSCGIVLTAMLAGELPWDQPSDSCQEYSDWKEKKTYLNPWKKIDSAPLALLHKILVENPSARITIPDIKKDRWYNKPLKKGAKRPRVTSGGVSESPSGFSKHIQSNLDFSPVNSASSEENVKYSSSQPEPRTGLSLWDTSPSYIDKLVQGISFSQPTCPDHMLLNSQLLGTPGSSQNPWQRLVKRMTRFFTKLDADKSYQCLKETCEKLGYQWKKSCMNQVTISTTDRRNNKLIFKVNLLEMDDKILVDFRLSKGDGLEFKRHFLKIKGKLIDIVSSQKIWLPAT

[7] = target: Mitogen-activated protein kinase 10 (Homo sapiens) (UniProt P53779); experiment: Inhibition of human JNK3 at 3 uM in presence of 10 uM ATP; method in brief: as §1
Chain of Mitogen-activated protein kinase 10 (Homo sapiens) (P53779 whole entry): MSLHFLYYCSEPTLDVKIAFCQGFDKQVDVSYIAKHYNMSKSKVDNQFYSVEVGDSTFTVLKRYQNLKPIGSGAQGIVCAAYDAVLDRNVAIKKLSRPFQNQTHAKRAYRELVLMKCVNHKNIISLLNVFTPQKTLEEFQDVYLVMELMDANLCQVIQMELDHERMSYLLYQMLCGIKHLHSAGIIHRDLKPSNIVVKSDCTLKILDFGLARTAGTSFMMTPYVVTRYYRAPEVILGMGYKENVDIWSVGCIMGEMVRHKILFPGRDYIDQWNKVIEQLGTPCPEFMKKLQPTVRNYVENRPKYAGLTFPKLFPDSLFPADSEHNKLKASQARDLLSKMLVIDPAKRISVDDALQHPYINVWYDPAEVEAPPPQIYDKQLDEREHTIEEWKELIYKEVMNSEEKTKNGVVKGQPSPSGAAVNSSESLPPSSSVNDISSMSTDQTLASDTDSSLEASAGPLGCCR

[8] = target: Tyrosine-protein kinase Lyn (Homo sapiens) (UniProt P07948); experiment: Inhibition of human Lyn at 3 uM in presence of 10 uM ATP; method in brief: as §1
Chain of Tyrosine-protein kinase Lyn (Homo sapiens) (P07948 2-512 limits assumed): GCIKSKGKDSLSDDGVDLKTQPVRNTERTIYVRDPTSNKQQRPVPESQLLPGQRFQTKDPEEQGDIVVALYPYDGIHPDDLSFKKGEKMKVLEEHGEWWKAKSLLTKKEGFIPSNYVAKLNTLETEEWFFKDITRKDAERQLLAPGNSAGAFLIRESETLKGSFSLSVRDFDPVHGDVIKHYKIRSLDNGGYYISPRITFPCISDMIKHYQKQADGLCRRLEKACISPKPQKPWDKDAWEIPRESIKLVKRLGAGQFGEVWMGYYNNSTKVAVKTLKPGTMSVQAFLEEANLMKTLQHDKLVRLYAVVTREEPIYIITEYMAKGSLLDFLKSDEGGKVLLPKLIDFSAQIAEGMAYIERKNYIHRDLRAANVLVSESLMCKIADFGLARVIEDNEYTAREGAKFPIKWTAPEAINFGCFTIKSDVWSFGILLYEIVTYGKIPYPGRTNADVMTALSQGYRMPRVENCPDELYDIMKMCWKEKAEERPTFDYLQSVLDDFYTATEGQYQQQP

[9] = target: T2, Serine/threonine-protein kinase D2 (Homo sapiens) (UniProt Q9BZL6); experiment: Inhibition of human PKD2 at 3 uM in presence of 10 uM ATP; method in brief: as §1
T2 sequence (whole entry): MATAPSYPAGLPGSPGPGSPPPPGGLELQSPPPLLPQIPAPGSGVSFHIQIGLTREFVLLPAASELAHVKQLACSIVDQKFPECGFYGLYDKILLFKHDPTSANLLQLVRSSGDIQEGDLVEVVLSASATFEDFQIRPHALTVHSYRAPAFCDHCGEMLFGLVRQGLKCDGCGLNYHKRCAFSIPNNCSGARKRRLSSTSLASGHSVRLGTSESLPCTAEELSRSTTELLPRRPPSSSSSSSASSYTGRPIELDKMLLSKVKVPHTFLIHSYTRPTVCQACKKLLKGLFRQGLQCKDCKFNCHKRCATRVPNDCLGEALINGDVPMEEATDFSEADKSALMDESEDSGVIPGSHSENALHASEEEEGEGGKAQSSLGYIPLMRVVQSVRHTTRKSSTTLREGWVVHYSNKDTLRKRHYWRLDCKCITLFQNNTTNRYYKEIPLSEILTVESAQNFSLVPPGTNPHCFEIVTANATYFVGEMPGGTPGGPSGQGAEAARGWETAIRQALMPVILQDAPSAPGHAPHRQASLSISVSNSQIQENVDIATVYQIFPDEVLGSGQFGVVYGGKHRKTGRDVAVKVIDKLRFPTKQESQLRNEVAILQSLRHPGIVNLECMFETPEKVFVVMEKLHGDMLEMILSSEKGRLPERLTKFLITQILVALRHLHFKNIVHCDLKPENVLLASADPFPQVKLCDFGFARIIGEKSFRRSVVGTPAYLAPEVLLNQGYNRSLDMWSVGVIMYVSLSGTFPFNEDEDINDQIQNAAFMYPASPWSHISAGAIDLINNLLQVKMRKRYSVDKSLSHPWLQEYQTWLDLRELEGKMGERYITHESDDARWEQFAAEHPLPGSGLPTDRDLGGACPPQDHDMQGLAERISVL

[10] = target: Ribosomal protein S6 kinase alpha-1 (Homo sapiens) (UniProt Q15418); experiment: Inhibition of human Rsk1 at 3 uM in presence of 10 uM ATP; method in brief: as §1
Chain of Ribosomal protein S6 kinase alpha-1 (Homo sapiens) (Q15418 whole entry): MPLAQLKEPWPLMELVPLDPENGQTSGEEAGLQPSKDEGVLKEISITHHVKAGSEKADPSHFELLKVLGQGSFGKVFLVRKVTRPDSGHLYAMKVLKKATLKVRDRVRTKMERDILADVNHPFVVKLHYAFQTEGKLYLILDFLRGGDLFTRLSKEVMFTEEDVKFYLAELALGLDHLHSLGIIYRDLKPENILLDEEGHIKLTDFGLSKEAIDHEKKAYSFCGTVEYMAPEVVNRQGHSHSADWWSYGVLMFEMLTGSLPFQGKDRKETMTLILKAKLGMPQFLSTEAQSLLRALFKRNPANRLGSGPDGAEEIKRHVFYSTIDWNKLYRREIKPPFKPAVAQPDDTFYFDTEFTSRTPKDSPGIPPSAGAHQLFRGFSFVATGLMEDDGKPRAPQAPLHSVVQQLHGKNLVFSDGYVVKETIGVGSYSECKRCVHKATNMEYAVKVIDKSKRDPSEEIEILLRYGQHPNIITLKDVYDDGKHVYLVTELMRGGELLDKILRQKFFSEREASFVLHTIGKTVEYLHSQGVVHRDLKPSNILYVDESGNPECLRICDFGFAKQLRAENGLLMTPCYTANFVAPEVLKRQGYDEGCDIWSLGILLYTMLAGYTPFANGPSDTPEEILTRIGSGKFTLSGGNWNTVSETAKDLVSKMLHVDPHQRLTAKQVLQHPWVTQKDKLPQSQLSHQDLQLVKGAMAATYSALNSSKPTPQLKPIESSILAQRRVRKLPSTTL

[11] = target: BDNF/NT-3 growth factors receptor (Homo sapiens) (UniProt Q16620); experiment: Inhibition of human TrkB at 3 uM in presence of 10 uM ATP; method in brief: as §1
Chain of BDNF/NT-3 growth factors receptor (Homo sapiens) (Q16620 32-822 limits assumed): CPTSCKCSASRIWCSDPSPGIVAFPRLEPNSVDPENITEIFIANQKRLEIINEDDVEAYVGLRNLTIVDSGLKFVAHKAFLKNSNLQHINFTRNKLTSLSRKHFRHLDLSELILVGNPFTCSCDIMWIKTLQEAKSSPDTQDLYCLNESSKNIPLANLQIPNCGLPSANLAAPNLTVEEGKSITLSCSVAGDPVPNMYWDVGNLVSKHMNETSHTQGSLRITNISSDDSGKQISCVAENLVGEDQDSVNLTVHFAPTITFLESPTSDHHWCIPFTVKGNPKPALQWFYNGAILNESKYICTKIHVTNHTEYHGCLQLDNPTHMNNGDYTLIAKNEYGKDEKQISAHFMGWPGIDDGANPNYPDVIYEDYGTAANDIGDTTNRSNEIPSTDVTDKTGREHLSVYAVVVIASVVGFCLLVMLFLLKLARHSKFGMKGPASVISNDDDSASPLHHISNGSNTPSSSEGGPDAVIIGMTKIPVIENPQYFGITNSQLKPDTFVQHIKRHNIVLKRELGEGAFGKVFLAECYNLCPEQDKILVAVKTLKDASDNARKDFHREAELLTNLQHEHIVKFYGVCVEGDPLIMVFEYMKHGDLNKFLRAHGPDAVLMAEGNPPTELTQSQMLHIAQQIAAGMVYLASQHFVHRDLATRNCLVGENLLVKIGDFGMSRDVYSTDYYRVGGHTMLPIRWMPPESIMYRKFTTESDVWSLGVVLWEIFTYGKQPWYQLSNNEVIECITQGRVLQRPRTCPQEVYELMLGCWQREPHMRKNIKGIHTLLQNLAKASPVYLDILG

[12] = target: T3, Receptor-type tyrosine-protein kinase FLT3 (Homo sapiens, UniProt P36888); experiment: Inhibition of FLT3
T3 sequence (P36888 whole entry): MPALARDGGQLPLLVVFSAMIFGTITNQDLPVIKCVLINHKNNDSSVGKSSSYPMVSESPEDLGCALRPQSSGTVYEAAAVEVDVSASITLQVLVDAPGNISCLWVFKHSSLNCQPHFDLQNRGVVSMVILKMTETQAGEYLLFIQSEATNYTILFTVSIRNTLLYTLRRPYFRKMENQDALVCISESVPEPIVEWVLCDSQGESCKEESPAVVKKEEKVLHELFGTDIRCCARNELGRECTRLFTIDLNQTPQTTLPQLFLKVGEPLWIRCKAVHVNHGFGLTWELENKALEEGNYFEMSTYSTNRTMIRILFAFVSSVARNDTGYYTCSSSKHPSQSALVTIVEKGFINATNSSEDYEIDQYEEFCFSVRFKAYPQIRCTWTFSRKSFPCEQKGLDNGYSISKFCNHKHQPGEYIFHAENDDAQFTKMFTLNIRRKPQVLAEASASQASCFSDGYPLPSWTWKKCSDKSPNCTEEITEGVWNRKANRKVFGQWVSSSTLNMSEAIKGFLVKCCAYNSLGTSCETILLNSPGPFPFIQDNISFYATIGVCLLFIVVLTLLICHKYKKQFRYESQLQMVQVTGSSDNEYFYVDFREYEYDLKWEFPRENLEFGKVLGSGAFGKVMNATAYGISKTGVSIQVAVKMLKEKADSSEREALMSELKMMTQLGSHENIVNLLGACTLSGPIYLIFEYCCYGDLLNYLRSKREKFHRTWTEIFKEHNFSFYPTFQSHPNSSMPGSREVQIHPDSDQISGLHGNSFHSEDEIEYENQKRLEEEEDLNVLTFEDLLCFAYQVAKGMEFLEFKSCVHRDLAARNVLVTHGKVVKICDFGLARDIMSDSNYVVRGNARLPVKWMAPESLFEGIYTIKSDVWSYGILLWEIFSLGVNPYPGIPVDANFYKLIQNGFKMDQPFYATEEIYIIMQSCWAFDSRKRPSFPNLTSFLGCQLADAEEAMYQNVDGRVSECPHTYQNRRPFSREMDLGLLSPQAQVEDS

Chain of Tyrosine-protein kinase ABL1 (Homo sapiens) (P00519 whole entry): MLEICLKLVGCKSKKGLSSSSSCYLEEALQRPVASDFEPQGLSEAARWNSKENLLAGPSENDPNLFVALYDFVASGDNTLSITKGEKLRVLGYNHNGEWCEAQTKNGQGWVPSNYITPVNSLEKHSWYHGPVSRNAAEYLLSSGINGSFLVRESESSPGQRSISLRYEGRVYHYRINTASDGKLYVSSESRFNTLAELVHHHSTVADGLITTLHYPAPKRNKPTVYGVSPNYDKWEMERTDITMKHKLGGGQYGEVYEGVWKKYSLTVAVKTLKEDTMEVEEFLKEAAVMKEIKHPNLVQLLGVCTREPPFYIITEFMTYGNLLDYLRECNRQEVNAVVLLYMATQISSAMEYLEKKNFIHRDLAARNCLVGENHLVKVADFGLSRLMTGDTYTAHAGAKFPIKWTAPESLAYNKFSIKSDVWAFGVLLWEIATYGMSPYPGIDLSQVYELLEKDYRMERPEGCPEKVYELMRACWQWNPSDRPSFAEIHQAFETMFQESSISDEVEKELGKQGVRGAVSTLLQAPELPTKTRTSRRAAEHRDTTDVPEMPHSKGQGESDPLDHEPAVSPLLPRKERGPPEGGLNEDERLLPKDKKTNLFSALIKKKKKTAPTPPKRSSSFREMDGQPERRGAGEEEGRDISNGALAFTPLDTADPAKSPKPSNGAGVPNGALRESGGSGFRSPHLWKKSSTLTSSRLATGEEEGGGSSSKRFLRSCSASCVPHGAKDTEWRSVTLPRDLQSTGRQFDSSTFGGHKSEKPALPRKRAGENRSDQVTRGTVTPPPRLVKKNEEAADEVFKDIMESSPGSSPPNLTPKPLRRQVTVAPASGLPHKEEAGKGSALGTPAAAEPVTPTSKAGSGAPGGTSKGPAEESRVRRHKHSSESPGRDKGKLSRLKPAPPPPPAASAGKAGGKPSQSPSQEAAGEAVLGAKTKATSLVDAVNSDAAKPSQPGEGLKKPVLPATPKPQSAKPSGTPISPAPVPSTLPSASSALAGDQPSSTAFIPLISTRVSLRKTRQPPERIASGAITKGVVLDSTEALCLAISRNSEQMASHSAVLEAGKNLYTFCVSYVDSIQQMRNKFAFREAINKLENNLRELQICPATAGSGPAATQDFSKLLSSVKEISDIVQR

IC50 [1]: 340 nM | inhibition [2]: 21% | inhibition [3]: -4% | inhibition [4]: 49% | inhibition [5]: 14% | inhibition [6]: -7% | inhibition [7]: -6% | inhibition [8]: 21% | inhibition [9]: -7% | inhibition [10]: 3% | inhibition [11]: 39% | IC50 [12]: 42 nM
Structure (SMILES): COc1ccc(C(=O)Nc2sc3c(c2C(N)=O)CCCC3)cc1OC

From ChEMBL document CHEMBL1147807, “Identification of 2-acylaminothiophene-3-carboxamides as potent inhibitors of FLT3” (Bioorg Med Chem Lett, 2006)
